Holding throughout (format): functional
Settings in all cases: read-out: Activity

Assay [1] in a line: Neuroprotective activity against glutamate-stimulated rat cortical cells assessed as cell viability at 0.1 uM after 1 hr by LDH assay relative to control. Put shortly:
(§1)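 Mixed cortical cultures from 17- to 19-day fetal Sprague-Dawley rats, grown 2 weeks in DMEM/10% FCS, with 5-fluorodeoxyuridine 50 µM from day 3. Cells were washed, given sample in DMSO (0.1% final) for 1 h, then 50 µM glutamate plus sample for 24 h. Medium LDH was read at 450 nm. Viability is relative to glutamate-only and vehicle control; mean ± SEM, three experiments.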

Assay [2] can be described thus: Neuroprotective activity against glutamate-stimulated rat cortical cells assessed as cell viability at 1 uM after 1 hr by LDH assay relative to control. The essentials: as §1
The nature of assay [3]: Neuroprotective activity against glutamate-stimulated rat cortical cells assessed as cell viability at 10 uM after 1 hr by LDH assay relative to control. The essentials:
as §1

Structures are written as SMILES.

In the case of `COC(=O)C1=CO[C@@H](O[C@@H]2O[C@H](CO)[C@@H](O)[C@H](O)[C@H]2O)[C@@H]2C(CO)=C[C@@H](OC(=O)/C=C/c3ccc(OC)cc3)[C@H]12`, the viability at 0.1 µM in assay [1] came to 65.4%. For the same compound, the viability at 1 µM in assay [2] came to 71.8%. Also, the viability at 10 µM in assay [3] amounted to 52.8%.
On the same counts, the results for `O=c1c(O[C@@H]2O[C@H](CO)[C@H](O)[C@H](O)[C@H]2O[C@@H]2O[C@H](CO)[C@@H](O)[C@H](O)[C@H]2O)c(-c2ccc(O)c(O)c2)oc2cc(O)cc(O)c12` are 48.2%, 66% and 54%.
On the same counts, the results for `COC(=O)C1=CO[C@@H](O[C@@H]2O[C@H](CO)[C@@H](O)[C@H](O)[C@H]2O)[C@@H]2C(CO)=C[C@@H](OC(=O)/C=C\c3ccc(O)cc3)[C@H]12` are 6.9%, 25.7% and 6.3%.
On the same counts, the results for `O=c1c(O[C@@H]2O[C@H](CO)[C@H](O)[C@H](O)[C@H]2O[C@@H]2O[C@H](CO)[C@@H](O)[C@H](O)[C@H]2O)c(-c2ccc(O)cc2)oc2cc(O)cc(O)c12` are 4.6%, 27% and 25.2%.
With `COc1cc(/C=C/C(=O)OC[C@H]2O[C@@H](O[C@H]3[C@H](Oc4c(-c5ccc(O)c(O)c5)oc5cc(O)cc(O)c5c4=O)O[C@H](CO)[C@H](O)[C@@H]3O)[C@H](O)[C@@H](O)[C@@H]2O)ccc1O`, the viability at 0.1 µM in assay [1] was 62.7%. The viability at 1 µM in assay [2] turned out to be 72.9%. The viability at 10 µM in assay [3] was determined as 75%.
On the same counts, the results for `COC(=O)C1=CO[C@@H](O[C@@H]2O[C@H](CO)[C@@H](O)[C@H](O)[C@H]2O)[C@@H]2C(CO)=C[C@@H](OC(=O)/C=C\c3ccc(OC)cc3)[C@H]12` are 28.8%, 54.6% and 23.7%.
For `COc1cc(/C=C/C(=O)OC[C@H]2O[C@@H](O[C@H]3[C@H](Oc4c(-c5ccc(O)c(O)c5)oc5cc(O)cc(O)c5c4=O)O[C@H](CO)[C@@H](O)[C@@H]3O)[C@H](O)[C@@H](O)[C@@H]2O)ccc1O`, the viability at 0.1 µM in assay [1] came out at 62.9%. For the same compound, in assay [2], the viability at 1 µM amounted to 71.5%. The viability at 10 µM in assay [3] was determined as 73.7%.
On the same counts, the results for `COc1cc(/C=C/C(=O)OC[C@H]2O[C@@H](O[C@H]3[C@H](Oc4c(-c5ccc(O)cc5)oc5cc(O)cc(O)c5c4=O)O[C@H](CO)[C@H](O)[C@@H]3O)[C@H](O)[C@@H](O)[C@@H]2O)ccc1O` are 25.2%, 66.9% and 25.2%.
Regarding `COC(=O)C1=CO[C@@H](O[C@@H]2O[C@H](CO)[C@@H](O)[C@H](O)[C@H]2O)[C@@H]2C(CO)=C[C@@H](OC(=O)/C=C/c3ccc(O)cc3)[C@H]12`, in assay [1], the viability at 0.1 µM was found to be 14.5%. In addition, the viability at 1 µM in assay [2] is 62.2%. For the same compound, in assay [3], the viability at 10 µM was 26.8%.
